Assay results taken from the EternaBench riboswitch data.

Tested on: MS2 coat protein
Assay: apparent Kd, MS2 coat protein; higher = weaker binding; RNA-MaP array; FMN 200 µM where present
Outline: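 The titrant was SNAP-549-labelled MS2 coat protein, run from 0.7 or 1.5 nM in doubling steps to 3 µM. It was applied to designs transcribed by stalled E. coli RNA polymerase on Illumina sequencing-chip clusters, without ligand first and then with constant ligand, in 100 mM Tris-HCl pH 7.5, 80 mM KCl, 4 mM MgCl2, BSA, DTT, yeast tRNA and Tween-20. The apparent Kd is the median of filtered per-cluster binding-curve fits, with green signal normalised to red-channel RNA signal and control-cluster median Fmax.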

[1] = designed as: OFF switch for flavin mononucleotide, no ligand
[2] = ligand present: flavin mononucleotide, designed as: OFF switch for flavin mononucleotide
[3] = designed as: ON switch for flavin mononucleotide, no ligand
[4] = ligand present: flavin mononucleotide, designed as: ON switch for flavin mononucleotide

**Q.** What does the source list for “AUUAUGAAGCAGUUAUAACUCUAAACAUGAGGAUCACCCAUGUAGGAUAUCAGCACGAUAAGUGCUGAGAAGGACAUCUGCUUC”?
**A.** apparent Kd [1]: 15.3 nM; apparent Kd [2]: 18.4 nM

**Q.** Which results are given for “AUUUAUGUCAUAGGAUAUAUAAAUAAAUUUAUAACAUGAGGAUCACCCAUGUACUUGGGUAUUAGGUAGAAGGAUGAUAAGAAU”?
**A.** apparent Kd [3]: 572 nM; apparent Kd [4]: 254 nM

**Q.** Which “apparent Kd” value [3] does the source give for “UGCUAACUGUAGAAGGGUGACAUGAGGAUCACCCAUGUGCACGCGCGAUUUACGGCGCGCGUGCCACAGGAUAUACAGUCGAGU” here?
**A.** 28.3 nM

**Q.** What about the “apparent Kd” value [4] of the same sequence?
**A.** 54.4 nM

**Q.** “UUUUUACGAGGAUAUCGUUUUUUUCACAUGAGGAUCACCCAUGUUGUUUAUGUUUCGUUGCGAGAAGGCGUUUGUU” was tested. Which “apparent Kd” value [1] did it give?
**A.** 27.3 nM

**Q.** And the “apparent Kd” value [2]?
**A.** 21.3 nM

**Q.** For “UUAUUAUAUGUAGGAUAUGCAUAUUAUUAUUAUGCAGAAGGACAUGAGGAUCACCCAUGUAUAUUAUUAUUAUAUAUUAUAUAU”, which “apparent Kd” value [1] is on record?
**A.** 30.1 nM

**Q.** And the “apparent Kd” value [2]?
**A.** 53.7 nM

**Q.** Which “apparent Kd” value [3] does the source give for “AGUAAGAUGCAGAAGGUGUCAGCGAGAGCUACGACAUGAGGAUCACCCAUGUACUAGAUAGAGUACAAGGAUAUGCAUCUUACA” here?
**A.** 729 nM

**Q.** And the “apparent Kd” value [4]?
**A.** 35.1 nM

**Q.** What does the source list for “GGAUAGGACAGAGGAUAUACCGAUAGGAUCUACUAUCGAACAAUUCUCACAUGAGGAUCACCCAUGUAGAAGGCUGUCCUAUCG”?
**A.** apparent Kd [1]: 16.6 nM; apparent Kd [2]: 29.4 nM

**Q.** With “GACUGAUUACAGAAGGUGUAAGACAUGAGGAUCACCCAUGUGUAAAAGGGUAUAUUUGAAUAUAACAAGGAUAUGUUUUAAUCA” as the sequence, how does the “apparent Kd” value [3] read?
**A.** 75.1 nM

**Q.** What about the “apparent Kd” value [4] of the same sequence?
**A.** 49.3 nM

**Q.** Which “apparent Kd” value [1] does the source give for “GGAGCAUAUGUCAGGAUAUCGUGGUCGAUAGAUCACGAGAAGGGACAUGAGGAUCACCCAUGUCUGUCCGCUCC” here?
**A.** 14.2 nM

**Q.** And the “apparent Kd” value [2]?
**A.** 16.4 nM

**Q.** For “ACCUCACAUGAGGAUCACCCAUGUUAGGAUAUCUCGAUGCUCCACGGGCGGUAGCAUCAGAGAAGGAACGUGCU”, which “apparent Kd” value [1] is on record?
**A.** 23.9 nM

**Q.** And the “apparent Kd” value [2]?
**A.** 21.5 nM

**Q.** Which results are given for “AGUAAGAUGCAGAAGGUGUCAGCGAGAGCUGCGACAUGAGGAUCACCCAUGUACUAGUGAGAGUACAAGGAUAUGCAUCUUACA”?
**A.** apparent Kd [3]: 313 nM; apparent Kd [4]: 45.7 nM

**Q.** Which results are given for “UUAUGAUAGAUAGGAUAUACAUUGGAUUUAAAAGUAGAAGGAUCAAGUGGGAAAUGAACAUGAGGAUCACCCAUGUAAUAGGUU”?
**A.** apparent Kd [3]: 109 nM; apparent Kd [4]: 78.6 nM

**Q.** Which results are given for “GCCAGGAUGUGAGGAUAUGCUGAGGAUAACUCAGCAGAAGGCACAUGAGGAUCACCCAUGUAAACUUAUCAUAAAUACCCUGGC”?
**A.** apparent Kd [1]: 14.3 nM; apparent Kd [2]: 21.2 nM

**Q.** Which “apparent Kd” value [1] does the source give for “UGGUUGUCAGGAUAUACGUUUUUUAACUUUUGUUUUAUAUUGUAGAAGGGACAUGAGGAUCACCCAUGUUACGU” here?
**A.** 25.2 nM

**Q.** And the “apparent Kd” value [2]?
**A.** 27.1 nM

**Q.** For “CUAUACAUAUCAGGAUAUCAUCGAGUGGAUUAACACAGUGAUUACAUGAGGAUCACCCAUGUGCUUGAGAAGGGAUUACUAUUU”, which “apparent Kd” value [1] is on record?
**A.** 14.6 nM

**Q.** What about the “apparent Kd” value [2] of the same sequence?
**A.** 12.9 nM

**Q.** Which “apparent Kd” value [1] does the source give for “GAAUAAUUGAUCCAAUUUAACUACAUGAGGAUCACCCAUGUGCAGGAUAUCGUAAUAUUUAAUUACGAGAAGGGCAAGAACGGU” here?
**A.** 366 nM

**Q.** And the “apparent Kd” value [2]?
**A.** 516 nM

**Q.** “AAUUCACAUGAGGAUCACCCAUGUCAGGAUAUGGUUACGCGGGUUUCGGUGCGUGUGGCCAGAAGGGACAGCUA” was tested. Which “apparent Kd” value [1] did it give?
**A.** 65 nM

**Q.** What about the “apparent Kd” value [2] of the same sequence?
**A.** 80.5 nM

**Q.** Which results are given for “GGUUGGCGAGGAUAUACAUGAGGAUCACCCAUGUGGUCCUGUGAAAAAAAAAACCUUUGUAGAAGGCGCGGGUC”?
**A.** apparent Kd [1]: 292 nM; apparent Kd [2]: 281 nM

**Q.** With “AACAAACAUGAGGAUCACCCAUGUGAGGAUAUCGGAUGUACAGCGCAAUUAGAAUUAACGAGAAGGCACACUUA” as the sequence, how does the “apparent Kd” value [1] read?
**A.** 30.6 nM

**Q.** And the “apparent Kd” value [2]?
**A.** 29.1 nM

**Q.** Which results are given for “GCCUCAUAGUAGAAGGGACUUAUACAGUAAUGUUUUUAGUGUAAAUAACAUGAGGAUCACCCAUGUCAGGAUAUACUAAGAGGC”?
**A.** apparent Kd [1]: 9.24 nM; apparent Kd [2]: 12.1 nM

**Q.** With “CAGUACUGAGGAUAUACAUGAGGAUCACCCAUGUGCUUUAGCUAGGAUACUAGCACCAGUAGAAGGCAGUACUG” as the sequence, how does the “apparent Kd” value [1] read?
**A.** 10.6 nM

**Q.** What about the “apparent Kd” value [2] of the same sequence?
**A.** 23.8 nM

**Q.** With “GCCAUCUCAUGAGGAUAUGCUCCCGUGUCGGGAGCAGAAGGCAUGUCAUAAGACAUGAGGAUCACCCAUGUAGUUAAGAUGGCA” as the sequence, how does the “apparent Kd” value [3] read?
**A.** 263 nM

**Q.** And the “apparent Kd” value [4]?
**A.** 11.1 nM

**Q.** Which results are given for “AAUGGGCAGCAGAAGGCAUGUCAAUGGACAUGAGGAUCACCCAUGUAGUAUAGCCGAAAGGCACAUGAGGAUAUGCUGCCCUAA”?
**A.** apparent Kd [3]: 47.2 nM; apparent Kd [4]: 6.74 nM

**Q.** Which results are given for “GGGUACAUCGGAGGAUAUCAUGUAAAUACAUGAGGAUCACCCAUGUCGAUGGAGACAUCGGAGAUUGAGAAGGCCGAUGUACCA”?
**A.** apparent Kd [3]: 154 nM; apparent Kd [4]: 10.1 nM
